According to ChEMBL document CHEMBL3400013, “Synthesis and biological activity evaluation of hydrazone derivatives based on a Tröger's base skeleton” (Bioorg Med Chem, 2015):
Activity calls are given as the source filed them. The rule behind the calls is not given here.

Experiments:
Enterococcus faecalis = assay: Antimicrobial activity against Enterococcus faecalis CCM 4224 up to 200 uM after 24 to 48 hrs by broth microdilution method; assay type: functional, organism-based
[1] = Metal chelating activity of the compound assessed as formation of Mg2+ complex by UV-vis spectrometry; assay type: physicochemical
[2] = test system: Staphylococcus haemolyticus; assay: Antimicrobial activity against methicillin-resistant Staphylococcus haemolyticus A1/16568 up to 200 uM after 24 to 48 hrs by broth microdilution method; assay type: functional, organism-based
[3] = Cytostatic activity against human p53-/- HCT116 cells after 72 hrs by MTT assay; assay type: functional, cell-based; details: HCT-116, 72 h
Method in brief: (§1)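 Cells were seeded at 25,000–30,000 per well and pre-incubated for 24 h at 37°C in 5% CO2. Four-fold compound dilutions were added in duplicate and incubated for 72 h. MTT was added for 1–4 h, and formazan was dissolved in 10% aq SDS (pH 5.5) overnight at 37°C. OD was read at 540 nm. IC50 came from dose-response curves, mean ± SD of eight independent experiments.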

K562 [4] = assay: Selectivity index, ratio of IC50 for human MRC5 cells to IC50 for human K562 cells; assay type: functional
BJ [5] = assay: Cytostatic activity against human BJ cells after 72 hrs by MTT assay; assay type: ADME, cell-based; method in brief: as §1
BJ [6] = assay: Selectivity index, ratio of IC50 for human BJ cells to IC50 for human CCRF-CEM cells; assay type: functional; details: pooled result: one value given for 2 cell lines, strains, targets or settings
Staphylococcus aureus [7] = assay: Antimicrobial activity against Staphylococcus aureus CCM 3953 up to 200 uM after 24 to 48 hrs by broth microdilution method; assay type: functional, organism-based
MRC5 [8] = assay: Selectivity index, ratio of IC50 for human MRC5 cells to IC50 for human K562-TAX cells; assay type: functional
Nucleic Acid [9] = assay: Binding affinity to DNA (unknown origin) assessed as DNA intercalation by UV-visible spectrophotometry in presence of Cu2+; assay type: nucleic-acid assay
HCT-116 [10] = assay: Selectivity index, ratio of IC50 for human MRC5 cells to IC50 for human HCT116 cells; assay type: functional
CEM-DNR = assay: Selectivity index, ratio of IC50 for human MRC5 cells to IC50 for human CEM-DNR cells; assay type: functional
A549 [11] = assay: Selectivity index, ratio of IC50 for human BJ cells to IC50 for human A549 cells; assay type: functional
[12] = Cytostatic activity against human HCT116 cells after 72 hrs by MTT assay; assay type: functional, cell-based; details: HCT-116, 72 h; method in brief: as §1
Pichia kudriavzevii = assay: Antifungal activity against Candida crusei up to 200 uM after 24 to 48 hrs by broth microdilution method; assay type: functional, organism-based
Nucleic Acid [13] = assay: Binding affinity to DNA (unknown origin) assessed as DNA intercalation by UV-visible spectrophotometry in presence of Fe3+; assay type: nucleic-acid assay
Escherichia coli [14] = assay: Antimicrobial activity against multidrug-resistant Escherichia coli C/16702 up to 200 uM after 24 to 48 hrs by broth microdilution method; assay type: functional, organism-based
Nucleic Acid [15] = assay: Binding affinity to DNA (unknown origin) assessed as DNA intercalation by UV-visible spectrophotometry in presence of Zn2+; assay type: nucleic-acid assay
[16] = Metal chelating activity of the compound assessed as formation of Ca2+ complex by UV-vis spectrometry; assay type: physicochemical
[17] = Metal chelating activity of the compound assessed as formation of Co2+ complex by UV-vis spectrometry; assay type: physicochemical
Nucleic Acid [18] = assay: Binding affinity to DNA (unknown origin) assessed as DNA intercalation by UV-visible spectrophotometry in presence of Co2+; assay type: nucleic-acid assay
HCT-116 [19] = assay: Selectivity index, ratio of IC50 for human MRC5 cells to IC50 for human p53-/- HCT116 cells; assay type: functional
Escherichia coli [20] = assay: Antimicrobial activity against Escherichia coli CCM 3954 up to 200 uM after 24 to 48 hrs by broth microdilution method; assay type: functional, organism-based
Candida albicans = assay: Antifungal activity against Candida albicans up to 200 uM after 24 to 48 hrs by broth microdilution method; assay type: functional, organism-based
[21] = Metal chelating activity of the compound assessed as formation of Ni2+ complex by UV-vis spectrometry; assay type: physicochemical
[22] = Metal chelating activity of the compound assessed as formation of Cr3+ complex by UV-vis spectrometry; assay type: physicochemical
[23] = Cytostatic activity against human K562-TAX cells after 72 hrs by MTT assay; assay type: functional, cell-based; method in brief: as §1
Pseudomonas aeruginosa [24] = assay: Antimicrobial activity against Pseudomonas aeruginosa CCM 395 up to 200 uM after 24 to 48 hrs by broth microdilution method; assay type: functional, organism-based
BJ [25] = assay: Selectivity index, ratio of IC50 for human BJ cells to IC50 for human K562-TAX cells; assay type: functional
Candida parapsilosis = assay: Antifungal activity against Candida parapsilosis up to 200 uM after 24 to 48 hrs by broth microdilution method; assay type: functional, organism-based
Candida tropicalis = assay: Antifungal activity against Candida tropicalis up to 200 uM after 24 to 48 hrs by broth microdilution method; assay type: functional, organism-based
BJ [26] = assay: Selectivity index, ratio of IC50 for human BJ cells to IC50 for human p53-/- HCT116 cells; assay type: functional
[27] = Cytostatic activity against human CEM-DNR cells after 72 hrs by MTT assay; assay type: functional, cell-based; method in brief: as §1
Pseudomonas aeruginosa [28] = assay: Antimicrobial activity against multidrug-resistant Pseudomonas aeruginosa A/16575 up to 200 uM after 24 to 48 hrs by broth microdilution method; assay type: functional, organism-based
Staphylococcus aureus [29] = assay: Antimicrobial activity against methicillin-resistant Staphylococcus aureus MRSA 4591 up to 200 uM after 24 to 48 hrs by broth microdilution method; assay type: functional, organism-based
MRC5 [30] = assay: Cytostatic activity against human MRC5 cells after 72 hrs by MTT assay; assay type: ADME, cell-based; details: MRC5, 72 h; method in brief: as §1
Nucleic Acid [31] = assay: Binding affinity to DNA (unknown origin) assessed as DNA intercalation by UV-visible spectrophotometry; assay type: nucleic-acid assay
[32] = Metal chelating activity of the compound assessed as formation of Mn2+ complex by UV-vis spectrometry; assay type: physicochemical
BJ [33] = assay: Selectivity index, ratio of IC50 for human BJ cells to IC50 for human CEM-DNR cells; assay type: functional
BJ [34] = assay: Selectivity index, ratio of IC50 for human BJ cells to IC50 for human HCT116 cells; assay type: functional
K562 [35] = assay: Cytostatic activity against human K562 cells after 72 hrs by MTT assay; assay type: functional, cell-based; details: K562, 72 h; method in brief: as §1
A549 [36] = assay: Selectivity index, ratio of IC50 for human MRC5 cells to IC50 for human A549 cells; assay type: functional
[37] = Metal chelating activity of the compound assessed as formation of Fe3+ complex by UV-vis spectrometry; assay type: physicochemical
CCRF-CEM = assay: Cytostatic activity against human CCRF-CEM cells after 72 hrs by MTT assay; assay type: functional, cell-based; method in brief: as §1
A549 [38] = assay: Cytostatic activity against human A549 cells after 72 hrs by MTT assay; assay type: functional, cell-based; details: A549, 72 h; method in brief: as §1
[39] = Metal chelating activity of the compound assessed as formation of Zn2+ complex by UV-vis spectrometry; assay type: physicochemical
[40] = Metal chelating activity of the compound assessed as formation of Cu2+ complex by UV-vis spectrometry; assay type: physicochemical
Nucleic Acid [41] = assay: Binding affinity to DNA (unknown origin) assessed as DNA intercalation by UV-visible spectrophotometry in presence of Ni2+; assay type: nucleic-acid assay
[42] = Metal chelating activity of the compound assessed as formation of Fe2+ complex by UV-vis spectrometry; assay type: physicochemical
BJ [43] = assay: Selectivity index, ratio of IC50 for human BJ cells to IC50 for human K562 cells; assay type: functional

COc1cccnc1/C=N/NC(=O)c1ccc2c3c(ccc2c1)N1Cc2c(ccc4cc(C(=O)N/N=C/c5ncccc5OC)ccc24)N(C3)C1
Activity (Enterococcus faecalis): inactive
Activity [1]: Not Active
Activity [2]: inactive
IC50 [3]: > 100 µM
Ratio IC50 (K562 [4]): 1.8
IC50 (BJ [5]): > 100 µM
Ratio IC50 (BJ [6]): 2.7
Activity (Staphylococcus aureus [7]): inactive
Ratio IC50 (MRC5 [8]): 34.1
Activity (Nucleic Acid [9]): Active
Ratio IC50 (HCT-116 [10]): 1.2
Ratio IC50 (CEM-DNR): 14.9
Ratio IC50 (A549 [11]): 1
IC50 [12]: 85.7 µM
Activity (Pichia kudriavzevii): inactive
Activity (Nucleic Acid [13]): Active
Activity (Escherichia coli [14]): inactive
Activity (Nucleic Acid [15]): Active
Activity [16]: Not Active
Activity [17]: Active
Activity (Nucleic Acid [18]): Active
Ratio IC50 (HCT-116 [19]): 1
Activity (Escherichia coli [20]): inactive
Activity (Candida albicans): inactive
Activity [21]: Active
Activity [22]: Not Active
IC50 [23]: 2.93 µM
Activity (Pseudomonas aeruginosa [24]): inactive
Ratio IC50 (BJ [25]): 34.1
Activity (Candida parapsilosis): inactive
Activity (Candida tropicalis): inactive
Ratio IC50 (BJ [26]): 1
IC50 [27]: 6.71 µM
Activity (Pseudomonas aeruginosa [28]): inactive
Activity (Staphylococcus aureus [29]): inactive
IC50 (MRC5 [30]): > 100 µM
Activity (Nucleic Acid [31]): inactive
Activity [32]: Not Active
Ratio IC50 (BJ [33]): 14.9
Ratio IC50 (BJ [34]): 1.2
IC50 (K562 [35]): 55.6 µM
Ratio IC50 (A549 [36]): 1
Activity [37]: Active
IC50 (CCRF-CEM): 36.6 µM
IC50 (A549 [38]): > 100 µM
Activity [39]: Active
Activity [40]: Active
Activity (Nucleic Acid [41]): Active
Activity [42]: Not Active
Ratio IC50 (BJ [43]): 1.8
